ChEMBL document CHEMBL3286371, “wALADin benzimidazoles differentially modulate the function of porphobilinogen synthase orthologs” (J Med Chem, 2014)
Active and inactive are the calls of the source. The rule behind the calls is not given here.

Columns and labels:
[1] = target: T1, Delta-aminolevulinic acid dehydratase (Escherichia coli (strain K12)) (UniProt P0ACB2); experiment: Inhibition of Escherichia coli recombinant PBGS using 5-ALA as substrate at 50 to 200 uM at pH 7 to 8.5 by buffer scan assay in presence of KCl
T1 sequence (whole entry): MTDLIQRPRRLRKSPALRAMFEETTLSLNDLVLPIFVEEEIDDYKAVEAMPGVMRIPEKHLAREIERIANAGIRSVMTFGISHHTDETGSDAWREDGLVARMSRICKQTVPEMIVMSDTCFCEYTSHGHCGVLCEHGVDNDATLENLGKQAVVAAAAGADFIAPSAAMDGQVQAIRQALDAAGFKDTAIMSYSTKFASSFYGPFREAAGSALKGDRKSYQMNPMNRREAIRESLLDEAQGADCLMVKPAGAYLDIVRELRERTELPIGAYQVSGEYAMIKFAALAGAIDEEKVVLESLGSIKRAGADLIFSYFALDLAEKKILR

[2] = target: Delta-aminolevulinic acid dehydratase (Pseudomonas aeruginosa (strain ATCC 15692 / PAO1 / 1C / PRS 101 / LMG12228), UniProt Q59643); experiment: Inhibition of Pseudomonas aeruginosa PAO1 recombinant PBGS using 5-ALA as substrate
Delta-aminolevulinic acid dehydratase (Pseudomonas aeruginosa (strain ATCC 15692 / PAO1 / 1C / PRS 101 / LMG12228), UniProt Q59643), sequence (Q59643 whole entry): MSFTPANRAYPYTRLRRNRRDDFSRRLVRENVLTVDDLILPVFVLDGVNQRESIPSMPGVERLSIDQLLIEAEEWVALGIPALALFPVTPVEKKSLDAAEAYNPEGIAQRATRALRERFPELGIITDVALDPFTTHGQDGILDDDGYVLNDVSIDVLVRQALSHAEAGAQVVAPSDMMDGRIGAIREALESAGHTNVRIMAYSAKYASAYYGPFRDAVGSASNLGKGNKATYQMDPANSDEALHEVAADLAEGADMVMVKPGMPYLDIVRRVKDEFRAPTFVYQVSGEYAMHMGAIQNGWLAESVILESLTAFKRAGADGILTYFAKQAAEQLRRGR
How it was run: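 Turnover kept at or below 30%. Porphobilinogen measured with Ehrlich's reagent. IC50 by variable-slope fit of activity normalized to DMSO control.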

[3] = target: Delta-aminolevulinic acid dehydratase (Pseudomonas aeruginosa (strain ATCC 15692 / PAO1 / 1C / PRS 101 / LMG12228)) (UniProt Q59643); experiment: Inhibition of Pseudomonas aeruginosa PAO1 recombinant PBGS using 0.2 mM 5-ALA as substrate at 10 to 10000 uM at pH 7.5 by buffer scan assay in presence of 1 mM MgCl2
Delta-aminolevulinic acid dehydratase (Pseudomonas aeruginosa (strain ATCC 15692 / PAO1 / 1C / PRS 101 / LMG12228)), sequence (Q59643 whole entry): as above

[4] = target: Delta-aminolevulinic acid dehydratase (Pseudomonas aeruginosa (strain ATCC 15692 / PAO1 / 1C / PRS 101 / LMG12228)) (UniProt Q59643); experiment: Stimulation of Pseudomonas aeruginosa PAO1 recombinant PBGS using 5 mM 5-ALA as substrate assessed as change in enzyme affinity for Mg2+ at 10 to 10000 uM at pH 8 by buffer scan assay in presence of MgCl2
How it was run: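 Mg2+ or substrate response curves recorded with and without wALADin1; VMAX, KM and Mg2+ affinity derived from the fits.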

[5] = target: Delta-aminolevulinic acid dehydratase (Pseudomonas aeruginosa (strain ATCC 15692 / PAO1 / 1C / PRS 101 / LMG12228)) (UniProt Q59643); experiment: Inhibition of Pseudomonas aeruginosa PAO1 recombinant PBGS using 0.2 mM 5-ALA as substrate assessed as […] at 50 to 200 uM at pH 7.5 by buffer scan assay in presence of 1 mM MgCl2 and 1 to 1000 mM KCl
[6] = target: Delta-aminolevulinic acid dehydratase (Pseudomonas aeruginosa (strain ATCC 15692 / PAO1 / 1C / PRS 101 / LMG12228)) (UniProt Q59643); experiment: Competitive inhibition of Pseudomonas aeruginosa PAO1 recombinant PBGS using 0.2 mM 5-ALA as substrate assessed as increase in Km at 50 to 200 uM at pH 7.5 by Michaelis-Menten plot analysis in presence of MgCl2
How it was run: (§1)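 PaPBGS under "standard inhibitory" conditions (100 mM Tris-HCl pH 7.5, 1 mM MgCl2, no KCl). 5-ALA varied for substrate-response curves at several wALADin1 levels; KM and VMAX derived from the fits. Incubation at 36 °C.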

[7] = target: Delta-aminolevulinic acid dehydratase (Pseudomonas aeruginosa (strain ATCC 15692 / PAO1 / 1C / PRS 101 / LMG12228)) (UniProt Q59643); experiment: Inhibition of Pseudomonas aeruginosa PAO1 recombinant PBGS using 0.2 mM 5-ALA as substrate assessed as reduction in Vmax at 50 to 200 uM at pH 7.5 by Michaelis-Menten plot analysis in presence of MgCl2; how it was run: as §1
[8] = target: Delta-aminolevulinic acid dehydratase (Yersinia enterocolitica W22703) (UniProt F4MUJ9); experiment: Stimulation of Yersinia enterocolitica recombinant PBGS expressed in Escherichia coli using 5-ALA as substrate at 10 to 1000 uM at pH 8 in presence of 0.1 to 10000 uM MgCl2
Delta-aminolevulinic acid dehydratase (Yersinia enterocolitica W22703), sequence (F4MUJ9 as listed by the source): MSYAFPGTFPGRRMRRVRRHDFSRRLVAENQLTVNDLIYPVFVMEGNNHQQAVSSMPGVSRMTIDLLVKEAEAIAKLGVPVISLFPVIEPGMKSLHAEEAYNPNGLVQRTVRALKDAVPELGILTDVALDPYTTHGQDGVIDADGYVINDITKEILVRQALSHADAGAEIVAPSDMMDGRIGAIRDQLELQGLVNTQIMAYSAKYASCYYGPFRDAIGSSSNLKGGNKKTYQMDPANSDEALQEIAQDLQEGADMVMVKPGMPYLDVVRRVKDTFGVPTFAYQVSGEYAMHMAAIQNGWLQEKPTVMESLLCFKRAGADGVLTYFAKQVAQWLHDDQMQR

[9] = target: T1, Delta-aminolevulinic acid dehydratase (Escherichia coli (strain K12)); experiment: Stimulation of Escherichia coli recombinant PBGS using 5-ALA as substrate at 10 to 1000 uM at pH 8 in presence of MgCl2 and KCl
[10] = target: T1, Delta-aminolevulinic acid dehydratase (Escherichia coli (strain K12)); experiment: Stimulation of Escherichia coli recombinant PBGS using 5-ALA as substrate at 10 to 1000 uM at pH 8 in presence of 0.1 to 10000 uM MgCl2
[11] = target: T2, Delta-aminolevulinic acid dehydratase, chloroplastic (Pisum sativum, UniProt P30124); experiment: Inhibition of Pisum sativum PBGS using 5-ALA as substrate; set-up: species or system Lathyrus oleraceus
T2 sequence (P30124 whole entry): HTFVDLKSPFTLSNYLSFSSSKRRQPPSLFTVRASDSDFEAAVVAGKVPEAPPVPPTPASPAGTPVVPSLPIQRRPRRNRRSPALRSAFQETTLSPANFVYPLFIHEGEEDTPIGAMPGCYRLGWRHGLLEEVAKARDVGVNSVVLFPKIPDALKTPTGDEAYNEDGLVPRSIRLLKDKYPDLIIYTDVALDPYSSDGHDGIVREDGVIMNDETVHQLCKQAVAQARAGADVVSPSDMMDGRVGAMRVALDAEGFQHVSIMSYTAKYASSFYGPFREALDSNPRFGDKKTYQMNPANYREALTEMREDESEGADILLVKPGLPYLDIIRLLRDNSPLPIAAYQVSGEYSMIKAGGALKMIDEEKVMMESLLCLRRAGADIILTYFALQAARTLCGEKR
How it was run: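 Pea (P. sativum) PBGS at 300 nM subunit in 100 mM BTP-HCl pH 8.5 with 1 mM MgCl2, 5 mM DTT and 0.2 mM 5-ALA, 15 min at 36 °C. Porphobilinogen detected with Ehrlich's reagent. Activity normalized to 6.7% DMSO control as 100%. IC50 from variable-slope normalized-response fit.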

[12] = target: T3, Delta-aminolevulinic acid dehydratase, chloroplastic (Pisum sativum) (UniProt P30124); experiment: Competitive inhibition of Pisum sativum PBGS using 5-ALA as substrate at 6.25 to 100 uM; conditions: Lathyrus oleraceus
T3 sequence (whole entry): T2 sequence (P30124 whole entry)

[13] = target: T3, Delta-aminolevulinic acid dehydratase, chloroplastic (Pisum sativum); experiment: Non-competitive inhibition of Pisum sativum PBGS using 5-ALA as substrate at 6.25 to 100 uM; conditions: Lathyrus oleraceus
[14] = target: T1, Delta-aminolevulinic acid dehydratase (Escherichia coli (strain K12)); experiment: Stimulation of Escherichia coli recombinant PBGS using 5-ALA as substrate relative to control
How it was run: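 E. coli PBGS at 200 nM subunit in 100 mM BTP-HCl pH 8.1 with 1 mM MgCl2, 10 μM ZnCl2, 5 mM DTT and 0.2 mM 5-ALA, 10 min at 36 °C. Porphobilinogen detected with Ehrlich's reagent. EC50 by log(agonist) vs response variable-slope fit.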

[15] = target: Delta-aminolevulinic acid dehydratase (Yersinia enterocolitica W22703, UniProt F4MUJ9); experiment: Stimulation of Yersinia enterocolitica recombinant PBGS expressed in Escherichia coli using 5-ALA as substrate
Delta-aminolevulinic acid dehydratase (Yersinia enterocolitica W22703, UniProt F4MUJ9), sequence (F4MUJ9 whole entry, one chain of several): as the sequence (F4MUJ9 as listed by the source) above

[16] = target: Delta-aminolevulinic acid dehydratase (Yersinia enterocolitica W22703) (UniProt F4MUJ9); experiment: Stimulation of Yersinia enterocolitica recombinant PBGS expressed in Escherichia coli using 5-ALA as substrate relative to control
How it was run: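 Y. enterocolitica PBGS, expressed in E. coli from pET3, at 150 nM subunit in 100 mM BTP-HCl pH 8.0 with 1 mM MgCl2, 5 mM DTT, 100 mM KCl and 0.2 mM 5-ALA, 10 min at 36 °C. Porphobilinogen read with Ehrlich's reagent. Activity normalized to 6.7% DMSO control as 100%. EC50 from variable-slope agonist fit.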

## O=C(O)c1ccc2c(c1)nc(CCNC(=O)c1cccs1)n2Cc1cccc(C(F)(F)F)c1
[1]
  inhibition: Active
[2]
  IC50: 79 µM
[3]
  inhibition: Active
[4]
  Activity: Active
[5]
  inhibition: inactive
[6]
  inhibition: Active
[7]
  inhibition: Active
[8]
  Activity: Active
[9]
  Activity: Active
[10]
  Activity: Active
[11]
  IC50: 10.6 µM
[12]
  inhibition: Active
[13]
  inhibition: Active
[14]
  Smax: 120%
[15]
  EC50: 66 µM
[16]
  Smax: 152%
